As usually defined, the IC50 is the point on the concentration scale where inhibition reaches its midpoint. Low readings indicate greater potency, high ones weaker potency. As usually defined, the inhibition is the relative decrease from the control value, in per cent. Higher therefore signals strong suppression.

The results in this text go back to ChEMBL document CHEMBL1129424, “Heterocyclic amides: inhibitors of acyl-CoA:cholesterol O-acyl transferase with hypocholesterolemic activity in several species and antiatherosclerotic activity in the rabbit” (J Med Chem, 1996).

The structures appear in SMILES notation.

One assay has as its system Rattus norvegicus. Kind of assay: Percent change in total cholesterol in the acute cholesterol-fed rat model (APCC) of hypercholesterolemia at 3 mg/Kg. It is filed as functional. The essentials:
(§1)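 Acute rat model: compound given by gavage at 30 or 3 mg/kg in 1.5% carboxymethylcellulose/0.2% Tween-20 in water (3-4 pm). Rats then fed overnight a diet with 5.5% peanut oil, 1.5% cholesterol, 0.5% cholic acid. Result is percent decrease in plasma total cholesterol versus controls.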
As to `CCCCCCCCCCCCc1cn(C(C(=O)Nc2c(OC)cc(OC)cc2OC)c2ccccc2)cn1` (centres undefined), the DeltaTC was -43%.
For `CCCCCCCCCCCCc1cn(C(C(=O)Nc2c(OC)cc(OC)cc2OC)c2ccccc2)nn1` (centres undefined), the DeltaTC is -66%.
Consider `CCCCCCCCCCCCc1noc(C(C(=O)Nc2c(OC)cc(OC)cc2OC)c2ccccc2)n1` (centres undefined), for which the DeltaTC is given as -58%.
`CCCCCCCCCCCCc1nc(C(C(=O)Nc2c(OC)cc(OC)cc2OC)c2ccccc2)no1` (centres undefined): the DeltaTC is given as -56%.

System in the next assay: not listed separately
In words: Acyl coenzyme A:cholesterol acyltransferase inhibition in cell culture measured in murine IC-21 macrophages. The essentials:
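Murine IC-21 macrophages preincubated 16 h in serum-free DMEM with albumin (20 μM) and phosphatidylserine/cholesterol vesicles; then compound in DMSO for 1 h, then 14C-sodium oleate added for 4 more h. Lipids extracted in hexane/2-propanol with [14C]cholesterol internal standard; neutral lipids separated by TLC, phosphorimaged; protein by Lowry. IC50 is the concentration giving 50% inhibition.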
`CCCCCCCCCCCCc1cn(C(C(=O)Nc2c(OC)cc(OC)cc2OC)c2ccccc2)nn1` (centres undefined) displayed an IC50 of 0.054 µM.

Another assay addresses T1, Sterol O-acyltransferase 1 (Rattus norvegicus) (UniProt O70536).
T1 sequence (whole entry): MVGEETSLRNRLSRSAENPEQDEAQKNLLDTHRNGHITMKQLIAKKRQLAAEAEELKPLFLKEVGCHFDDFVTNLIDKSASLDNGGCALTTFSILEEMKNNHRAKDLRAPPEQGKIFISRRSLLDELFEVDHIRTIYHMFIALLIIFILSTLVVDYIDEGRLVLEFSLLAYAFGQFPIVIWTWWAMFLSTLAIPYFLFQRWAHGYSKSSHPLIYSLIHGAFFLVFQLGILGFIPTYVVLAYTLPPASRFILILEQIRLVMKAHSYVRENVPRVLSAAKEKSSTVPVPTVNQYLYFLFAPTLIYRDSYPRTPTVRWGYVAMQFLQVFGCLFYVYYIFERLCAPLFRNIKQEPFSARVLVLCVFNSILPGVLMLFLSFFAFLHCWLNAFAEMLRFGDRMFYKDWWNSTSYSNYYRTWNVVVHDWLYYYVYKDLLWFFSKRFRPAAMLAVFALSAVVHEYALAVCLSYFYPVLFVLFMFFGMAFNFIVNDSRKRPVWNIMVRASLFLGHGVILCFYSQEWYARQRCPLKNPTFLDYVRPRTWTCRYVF
Kind of assay: Inhibition of rat liver microsomal Acyl coenzyme A:cholesterol acyltransferase 1 from rabbit plasma after an oral dose of 25 mg/kg. It is filed as cell-free. The essentials:
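Male New Zealand white rabbits conditioned to meal feeding for 1 week, then given a meal containing drug at 25 mg/kg in 3% peanut oil/3% coconut oil vehicle. Plasma was sampled at 0, 1, 2 and 4 h and extracted into hexane, then redissolved in chloroform/methanol (2:1). It was assayed for liver microsomal ACAT inhibition against standards of compound spiked into rabbit plasma in DMSO.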
On the technique in general: Liver microsomes are vesicles of endoplasmic reticulum, rich in cytochrome P450 enzymes.
Take `CCCCCCCCCCCCc1cn(C(C(=O)Nc2c(OC)cc(OC)cc2OC)c2ccccc2)nn1` (centres undefined): the inhibition was 12%.

For a further assay, the system named is Rattus norvegicus. Kind of assay: Percent change in total cholesterol in the acute cholesterol-fed rat model (APCC) of hypercholesterolemia at 30 mg/Kg. It is filed as functional. The essentials: as §1
In the case of `CCCCCCCCCCCCc1cn(C(C(=O)Nc2c(OC)cc(OC)cc2OC)c2ccccc2)cn1` (centres undefined), the DeltaTC is -62%.
As for `CCCCCCCCCCCCc1cn(C(C(=O)Nc2c(OC)cc(OC)cc2OC)c2ccccc2)nn1` (centres undefined), the DeltaTC is listed as -69%.
On the same count and under the same terms, the figure for `CCCCCCCCCCCCc1noc(C(C(=O)Nc2c(OC)cc(OC)cc2OC)c2ccccc2)n1` (centres undefined) is -60%; for `CCCCCCCCCCCCc1nc(C(C(=O)Nc2c(OC)cc(OC)cc2OC)c2ccccc2)no1` (centres undefined) it is -54%.

A further assay deals with T2, Sterol O-acyltransferase 1 (Rattus norvegicus, UniProt O70536).
T2 sequence (O70536 whole entry): T1 sequence (whole entry)
In words: Inhibition of Acyl coenzyme A:cholesterol acyltransferase 1 from rat liver microsomes. The essentials: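 Microsomes isolated from livers of cholesterol-fed rats were incubated with compound and [1-14C]oleoyl-CoA to measure ACAT inhibition; IC50 reported in μM.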
`CCCCCCCCCCCCc1cn(C(C(=O)Nc2c(OC)cc(OC)cc2OC)c2ccccc2)cn1` (centres undefined) displayed an IC50 of 0.11 µM.
The same measure, in the same setting: the figure for `CCCCCCCCCCCCc1cn(C(C(=O)Nc2c(OC)cc(OC)cc2OC)c2ccccc2)nn1` (centres undefined) is 0.022 µM; for `CCCCCCCCCCCCc1noc(C(C(=O)Nc2c(OC)cc(OC)cc2OC)c2ccccc2)n1` (centres undefined) it is 0.031 µM; for `CCCCCCCCCCCCc1nc(C(C(=O)Nc2c(OC)cc(OC)cc2OC)c2ccccc2)no1` (centres undefined) it is 0.031 µM.
